Experimental data as given in ChEMBL document CHEMBL1153724, “Multivalent binding oligomers inhibit HIV Tat-TAR interaction critical for viral replication” (Bioorg Med Chem Lett, 2009).
Active and inactive are the calls of the source. The rule behind the calls is not given here.

Experiments:
Nucleic Acid [1] = experiment: Inhibition of fluorescein labeled Tat-peptide binding to HIV1 TAR RNA after 60 mins by FRET assay; format: nucleic-acid assay, Human immunodeficiency virus 1
Procedure, shortened: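 Competition assay: inhibition of association between TAR RNA and a fluorescently labeled Tat-derived peptide, read by fluorescence; IC50 values derived.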

Nucleic Acid [2] = experiment: Inhibition of fluorescein labeled Rev binding to HIV1 RRE RNA assessed as decrease of fluorescent anisotropy at 20 uM after 1 hour by fluorescence polarization-based assay; format: nucleic-acid assay, Human immunodeficiency virus 1
Procedure, shortened: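 Competition assay tracking Rev binding to RRE by fluorescence; tested up to 20 μM.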

[3] = Cytotoxicity in human HeLa cells transfected with HIV Tat-LTR by FITC-conjugated DAPI staining by fluorescence microscopy; format: cell-based; conditions: read-out: TC50 (the source's name)
[4] = Inhibition of HIV1 Rev transfected in human HeLa cells after 48 hrs by duel luciferase reporter gene assay; format: cell-based; conditions: Human immunodeficiency virus 1, HeLa
Procedure, shortened: (§1)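 Analogous stably modified HeLa dual-luciferase system for Rev-RRE function, used as a specificity control; activity followed by luminescence up to 100 μM.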

[5] = system: Human immunodeficiency virus 1; experiment: Antiviral activity against HIV1 Ba-L infected in PBMCs assessed as reverse transcriptase activity after 7 days by MTS assay; format: functional, organism-based; conditions: Human immunodeficiency virus 1, Ba-L, 168 h
[6] = system: Human immunodeficiency virus 1; experiment: Antiviral activity against HIV1 UG/92/029 infected in PBMCs assessed as reverse transcriptase activity after 7 days by XTT assay; format: functional, organism-based; conditions: Human immunodeficiency virus 1, UG/92/029, 168 h
[7] = system: Human immunodeficiency virus 1; experiment: Antiviral activity against HIV1 HT/92/599 infected in PBMCs assessed as reverse transcriptase activity after 7 days by XTT assay; format: functional, organism-based; conditions: Human immunodeficiency virus 1, HT/92/599, 168 h
[8] = system: Human immunodeficiency virus 1; experiment: Antiviral activity against HIV1 97ZA003 infected in PBMCs assessed as reverse transcriptase activity after 7 days by XTT assay; format: functional, organism-based; conditions: Human immunodeficiency virus 1, 97ZA003, 168 h
[9] = system: Human immunodeficiency virus 1; experiment: Antiviral activity against HIV1 UG/92/001 infected in PBMCs assessed as reverse transcriptase activity after 7 days by XTT assay; format: functional, organism-based; conditions: Human immunodeficiency virus 1, UG/92/001, 168 h
[10] = system: Human immunodeficiency virus 1; experiment: Antiviral activity against HIV1 CMU06 infected in PBMCs assessed as reverse transcriptase activity after 7 days by XTT assay; format: functional, organism-based; conditions: Human immunodeficiency virus 1, CMU06, 168 h
[11] = system: Human immunodeficiency virus 1; experiment: Antiviral activity against HIV1 BR/93/020 infected in PBMCs assessed as reverse transcriptase activity after 7 days by XTT assay; format: functional, organism-based; conditions: Human immunodeficiency virus 1, BR/93/020, 168 h
[12] = system: Human immunodeficiency virus 1; experiment: Antiviral activity against HIV1 JV1083 infected in PBMCs assessed as reverse transcriptase activity after 7 days by XTT assay; format: functional, organism-based; conditions: Human immunodeficiency virus 1, JV1083, 168 h
[13] = system: Human immunodeficiency virus 1; experiment: Antiviral activity against HIV1 BCF02 infected in PBMCs assessed as reverse transcriptase activity after 7 days by XTT assay; format: functional, organism-based; conditions: Human immunodeficiency virus 1, BCF02, 168 h
PBMC = experiment: Cytotoxicity against human PBMC cells by XTT assay; format: cell-based
[14] = system: Human immunodeficiency virus 1; experiment: Inhibition of HIV1 viral entry into the human TZM-bl cells assessed as decrease of luminescence at 25 uM after 18 hrs by luciferase reporter gene assay; format: functional, organism-based
Procedure, shortened: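 Viral entry checked in TZM-bl cells with a cell-based entry inhibition assay at concentrations up to 25 μM.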

[15] = Cytotoxicity in human HeLa cells transfected with HIV Rev-LTR by FITC-conjugated DAPI staining by fluorescence microscopy; format: cell-based; conditions: read-out: TC50 (the source's name)
Nucleic Acid [16] = experiment: Induction of aggregation of 32P labeled HIV1 TAR RNA after 60 mins by native gel electrophoresis; format: nucleic-acid assay, Human immunodeficiency virus 1
Nucleic Acid [17] = experiment: Selectivity for HIV1 TAR RNA over HIV1 RRE RNA; format: nucleic-acid assay; conditions: Human immunodeficiency virus 1
HeLa = experiment: Inhibition of HIV1 Rev transfected in human HeLa cells up to 100 uM after 48 hrs by duel luciferase reporter gene assay; format: cell-based; conditions: Human immunodeficiency virus 1; procedure, shortened: as §1

SMILES	EC50 (Nucleic Acid [1]) [µM]	IC50 (Nucleic Acid [2]) [µM]	CC50 [3] [µM]	IC50 [4] [µM]	IC50 [5] [µM]	IC50 (PBMC) [µM]	CC50 [15] [µM]	also measured
C[C@@H](CN[C@H](CN[C@H](CN[C@H](CNCCC(N)=O)Cc1ccc(O)cc1)Cc1ccc(O)cc1)Cc1ccc(O)cc1)NC[C@H](Cc1ccc(O)cc1)NC[C@H](Cc1ccc(O)cc1)NC[C@@H](N)Cc1ccc(O)cc1	0.5	> 20	> 100	60	4	55	> 100	IC50 [6]: 2.3 µM; IC50 [7]: 4.5 µM; IC50 [8]: 25 µM; IC50 [9]: 2.3 µM; IC50 [10]: 18.2 µM; IC50 [11]: 5.1 µM; IC50 [12]: 11.9 µM; IC50 [13]: 16.3 µM; inhibition [14]: inactive
NC(=O)CCNC[C@H](Cc1ccc(O)cc1)NC[C@H](Cc1ccc(O)cc1)NC[C@@H](N)Cc1ccc(O)cc1	83.8	> 50	> 100	> 100	–	–	> 100	EC50 (Nucleic Acid [16]): 490 µM
NC(=O)CCNC[C@H](Cc1ccc(O)cc1)NC[C@H](Cc1ccc(O)cc1)NC[C@H](Cc1ccc(O)cc1)NC[C@@H](N)Cc1ccc(O)cc1	8.9	> 20	–	–	11	46	–	EC50 (Nucleic Acid [16]): 450 µM
C[C@@H](CN[C@H](CNCCC(N)=O)Cc1ccc(O)cc1)NC[C@H](Cc1ccc(O)cc1)NC[C@H](Cc1ccc(O)cc1)NC[C@H](Cc1ccc(O)cc1)NC[C@@H](N)Cc1ccc(O)cc1	1.93	–	–	–	–	–	–	–
NC(=O)CCNC[C@H](Cc1ccc(O)cc1)NC[C@H](Cc1ccc(O)cc1)NC[C@H](Cc1ccc(O)cc1)NC[C@H](Cc1ccc(O)cc1)NC[C@H](Cc1ccc(O)cc1)NC[C@H](Cc1ccc(O)cc1)NC[C@@H](N)Cc1ccc(O)cc1	0.47	–	–	–	–	–	–	–
NCCCC[C@@H](CN[C@H](CNCCC(N)=O)Cc1ccc(O)cc1)NC[C@H](Cc1ccc(O)cc1)NC[C@H](CCCCN)NC[C@H](Cc1ccc(O)cc1)NC[C@@H](N)Cc1ccc(O)cc1	0.36	–	38	–	–	–	–	–
NCCCC[C@@H](CN[C@H](CNCCC(N)=O)Cc1ccc(O)cc1)NC[C@H](Cc1ccc(O)cc1)NC[C@H](CCCCN)NC[C@H](Cc1c[nH]c2ccccc12)NC[C@@H](N)Cc1ccc(O)cc1	0.24	–	12	–	–	–	–	–
C[C@@H](CN[C@H](CN[C@H](CN[C@H](CNCCC(N)=O)Cc1ccc(O)cc1)Cc1ccc(O)cc1)Cc1ccc(O)cc1)NC[C@H](Cc1ccc(O)cc1)NC[C@@H](N)Cc1ccc(O)cc1	1.63	> 20	> 100	> 100	5	56	> 100	Selectivity Index (Nucleic Acid [17]): 20; inhibition (HeLa): inactive; IC50 [6]: 4.5 µM; IC50 [7]: 12.7 µM; IC50 [8]: 32 µM; IC50 [9]: 5.1 µM; IC50 [10]: 7.7 µM; IC50 [11]: 7.5 µM; IC50 [12]: 17.8 µM; IC50 [13]: 20.1 µM; inhibition [14]: inactive
NC(=O)CCNC[C@H](Cc1ccc(O)cc1)NC[C@H](Cc1ccc(O)cc1)NC[C@H](Cc1ccc(O)cc1)NC[C@H](Cc1ccc(O)cc1)NC[C@H](Cc1ccc(O)cc1)NC[C@H](Cc1ccc(O)cc1)NC[C@H](Cc1ccc(O)cc1)NC[C@@H](N)Cc1ccc(O)cc1	0.18	–	–	–	–	–	–	–
C[C@@H](CN[C@H](CN[C@H](CNCCC(N)=O)Cc1ccc(O)cc1)Cc1ccc(O)cc1)NC[C@H](Cc1ccc(O)cc1)NC[C@H](Cc1ccc(O)cc1)NC[C@@H](N)Cc1ccc(O)cc1	3.32	–	–	–	–	–	–	–
NCCCC[C@@H](CN[C@H](CN[C@H](CN[C@H](CNCCC(N)=O)Cc1ccc(O)cc1)Cc1ccc(O)cc1)Cc1ccc(O)cc1)NC[C@H](Cc1ccc(O)cc1)NC[C@@H](N)Cc1ccc(O)cc1	0.45	–	> 100	> 100	7	80	> 100	–
NC(=O)CCNC[C@H](Cc1ccc(O)cc1)NC[C@H](Cc1ccc(O)cc1)NC[C@H](Cc1ccc(O)cc1)NC[C@H](Cc1ccc(O)cc1)NC[C@@H](N)Cc1ccc(O)cc1	2.96	> 20	> 100	> 100	9	67	> 100	EC50 (Nucleic Acid [16]): 220 µM
NCCCC[C@@H](CN[C@H](CN[C@H](CN[C@H](CNCCC(N)=O)Cc1ccc(O)cc1)Cc1ccc(O)cc1)Cc1ccc(O)cc1)NC[C@H](Cc1c[nH]c2ccccc12)NC[C@@H](N)Cc1ccc(O)cc1	0.3	–	–	–	–	–	–	–
C[C@H](N)CN[C@@H](C)CN[C@@H](C)CN[C@@H](C)CN[C@@H](C)CN[C@H](CNCCC(N)=O)Cc1ccc(O)cc1	13.9	–	–	–	–	–	–	–
NC(=O)CCNC[C@H](Cc1ccc(O)cc1)NC[C@H](Cc1ccc(O)cc1)NC[C@H](Cc1ccc(O)cc1)NC[C@H](Cc1ccc(O)cc1)NC[C@H](Cc1ccc(O)cc1)NC[C@@H](N)Cc1ccc(O)cc1	1.7	> 20	> 100	34	2	76	> 100	Selectivity Index (Nucleic Acid [17]): 20; EC50 (Nucleic Acid [16]): 40 µM; IC50 [6]: 6.7 µM; IC50 [7]: 8.8 µM; IC50 [8]: 27 µM; IC50 [9]: 6 µM; IC50 [10]: 19 µM; IC50 [11]: 4.7 µM; IC50 [12]: 13.1 µM; IC50 [13]: 18.9 µM; inhibition [14]: inactive
C[C@H](N)CN[C@H](CN[C@H](CN[C@H](CN[C@H](CN[C@H](CNCCC(N)=O)Cc1ccc(O)cc1)Cc1ccc(O)cc1)Cc1ccc(O)cc1)Cc1ccc(O)cc1)Cc1ccc(O)cc1	3.26	–	–	–	–	–	–	–
C[C@@H](CN[C@H](CN[C@H](CN[C@H](CN[C@H](CNCCC(N)=O)Cc1ccc(O)cc1)Cc1ccc(O)cc1)Cc1ccc(O)cc1)Cc1ccc(O)cc1)NC[C@@H](N)Cc1ccc(O)cc1	3.94	–	–	–	–	–	–	–
C[C@@H](CN[C@H](CN[C@H](CN[C@H](CNCCC(N)=O)Cc1ccc(O)cc1)Cc1ccc(O)cc1)Cc1ccc(O)cc1)NC[C@H](Cc1ccc(O)cc1)NC[C@H](Cc1ccc(O)cc1)NC[C@H](Cc1ccc(O)cc1)NC[C@@H](N)Cc1ccc(O)cc1	0.18	–	2.4	–	–	–	–	–
